“Also recorded” adds a separate entry of the source.
How the values were obtained:
[1] = biological target: T1, PqsR (Pseudomonas aeruginosa, UniProt Q9I4X0); assay: 10 μM spot test in the PAO1-L mCTX:PpqsA-lux bioreporter; format: cell-based, Pseudomonas aeruginosa PAO1-L; details: 10 μM ligand concentration
T1 sequence (Q9I4X0 1-332): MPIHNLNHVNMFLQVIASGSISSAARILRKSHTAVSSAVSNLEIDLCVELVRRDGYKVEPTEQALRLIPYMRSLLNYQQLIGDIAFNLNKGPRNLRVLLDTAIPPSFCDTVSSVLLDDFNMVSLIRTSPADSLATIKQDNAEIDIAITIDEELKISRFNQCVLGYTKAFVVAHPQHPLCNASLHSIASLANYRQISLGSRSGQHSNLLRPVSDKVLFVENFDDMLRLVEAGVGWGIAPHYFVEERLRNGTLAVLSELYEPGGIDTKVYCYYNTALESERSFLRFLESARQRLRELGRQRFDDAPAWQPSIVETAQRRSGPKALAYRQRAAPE
Outline: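 Single-concentration screen of the PAO1-L mCTX:PpqsA-lux strain in LB. The reporter was grown overnight at 37 °C to OD600 2.0–3.0 and diluted to OD600 0.02. A 20 μM compound solution in LB was mixed 1:1 with the cells (final 10 μM) in at least three wells. OD600 and luminescence were read every 30 min at 37 °C over 24 h. Activity (luminescence/OD600) was taken at the luminescence peak and compared with the DMSO control.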

[2] = biological target: T1, PqsR; assay: PqsR bioreporter assay; format: cell-based, Pseudomonas aeruginosa PAO1-L; details: for activity: read-out: IC50 value in PAO1-L
Outline: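 Dose-response of the PAO1-L mCTX:PpqsA-lux reporter. Ten compound concentrations in LB came from two tenfold dilution series and were mixed 1:1 with PAO1-L diluted to OD600 0.02, giving final 31.6 μM to 1 nM, in triplicate. The plate was kinetically read at 37 °C over 24 h for OD600 and luminescence every 30 min. Values were taken at the luminescence peak (8–9 h), and log concentration was plotted against RLU/OD600.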

[3] = test system: A549 lung epithelial cells; assay: Cytotoxicity; format: cell-based, human; details: 0.1 to 100 μM, 16 h
[4] = Solubility in the cytotoxicity test buffer; format: physicochemical; details: this concentration = 100 μM

SMILES	activity when screened at 10 μM (in words) [1]	activity [2]	also measured
CC(C)c1noc(Cn2cnc3ccc(Cl)cc3c2=O)n1 [Compound 7]	inactive; also recorded: inactivity	–	–
Cc1nc(Cn2cnc3ccc(Cl)cc3c2=O)cs1 [Compound 8, 6-Chloro-3-((2-methylthiazol-4-yl)methyl)quinazolin-4(3H)-one]	–	> 50%	–
O=c1c2cc(Cl)ccc2ncn1Cc1csc(C(F)(F)F)n1 [Compound 9, 6-Chloro-3-((2-(trifluoromethyl)thiazol-4-yl)methyl)quinazolin-4(3H)-one]	–	> 50%	–
CCc1nc(Cn2cnc3ccc(Cl)cc3c2=O)cs1 [Compound 10, 6-Chloro-3-((2-ethylthiazol-4-yl)methyl)quinazolin-4(3H)-one]	–	> 50%	–
N#CCc1nc(Cn2cnc3ccc(Cl)cc3c2=O)cs1 [Compound 11, 2-(4-((6-Chloro-4-oxoquinazolin-3(4H)-yl)methyl)thiazol-2-yl)acetonitrile]	–	> 50%	–
CC(C)(C)c1nc(Cn2cnc3ccc(Cl)cc3c2=O)cs1 [Compound 12, 3-((2-(Tert-butyl)thiazol-4-yl)methyl)-6-chloroquinazolin-4(3H)-one]	–	–	activity in PAO1-L compared with 32 ([2]; ratio of IC50 values, strain PAO1-L): seven-fold stronger activity
CCCCCc1nc(Cn2cnc3ccc(Cl)cc3c2=O)cs1 [Compound 18, 6-Chloro-3-((2-pentylthiazol-4-yl)methyl)quinazolin-4(3H)-one]	–	–	cytotoxic concentration (no significant toxicity up to; LD50 not reached) [3]: > 100 µM; solubility in the test buffer [4]: neither compound was fully soluble above this concentration
CCCCCCc1nc(Cn2cnc3ccc(Cl)cc3c2=O)cs1 [Compound 19, 6-Chloro-3-((2-hexylthiazol-4-yl)methyl)quinazolin-4(3H)-one]	–	–	cytotoxic concentration (no significant toxicity up to; LD50 not reached) [3]: > 100 µM; solubility in the test buffer [4]: neither compound was fully soluble above this concentration
O=c1c2cc(Cl)ccc2ncn1Cc1csc(-c2ccc([N+](=O)[O-])cc2)n1 [Compound 23, 6-Chloro-3-((2-(4-nitrophenyl)thiazol-4-yl)methyl)quinazolin-4(3H)-one]	inactive	> 50%	–
COCCNc1nc(Cn2cnc3ccc(Cl)cc3c2=O)cs1 [Compound 24, 6-Chloro-3-((2-((2-methoxyethyl)amino)thiazol-4-yl)methyl)quinazolin-4(3H)-one]	no inhibition	> 50%	–
NC(N)=Nc1nc(Cn2cnc3ccc(Cl)cc3c2=O)cs1 [Compound 26, 2-(4-((6-Chloro-4-oxoquinazolin-3(4H)-yl)methyl)thiazol-2-yl)guanidine]	inactive	> 50%	–
CC1CCN(c2ncc(Cn3cnc4ccc(Cl)cc4c3=O)s2)CC1 [Compound 27, 6-Chloro-3-((2-(4-methylpiperidin-1-yl)thiazol-5-yl)methyl)quinazolin-4-(3H)-one]	–	> 50%	–
O=c1c2cc(Cl)ccc2ncn1Cc1cnc(NC2CCCCC2)s1 [Compound 28, 6-Chloro-3-((2-(cyclohexylamino)thiazol-5-yl)methyl)quinazolin-4-(3H)-one]	–	> 50%	–
CN(CCO)c1ncc(Cn2cnc3ccc(Cl)cc3c2=O)s1 [Compound 29, 6-Chloro-3-((2-(2-hydroxyethyl(methyl)amino)thiazol-5-yl)methyl)quinazolin-4-(3H)-one]	–	> 50%	–
CCCCNc1ncc(Cn2cnc3ccc(Cl)cc3c2=O)s1 [Compound 30, 3-((2-(Butylamino)thiazol-5-yl)methyl)-6-chloroquinazolin-4(3H)-one]	–	> 50%	–
COCCNc1ncc(Cn2cnc3ccc(Cl)cc3c2=O)s1 [Compound 31, 6-Chloro-3-((2-((2-methoxyethyl)amino)thiazol-5-yl)methyl)quinazolin-4-(3H)-one]	–	> 50%	–
CCCCCc1nc(Cn2cnc3cc(Cl)ccc3c2=O)cs1 [Compound 33, 7-Chloro-3-((2-pentylthiazol-4-yl)methyl)quinazolin-4(3H)-one]	inactive	> 50%	–
O=c1c2cc(Cl)ccc2ncn1Cc1cnc(Cl)s1 [Compound 34, 6-Chloro-3-((2-chlorothiazol-5-yl)methyl)quinazolin-4(3H)-one]	–	> 50%	–
CC(C)c1ncc(Cn2cnc3ccc(Cl)cc3c2=O)s1 [Compound 35, 6-Chloro-3-((2-isopropylthiazol-5-yl)methyl)quinazolin-4(3H)-one]	inactive; also recorded: inactivity	> 50%	–
